Bioassay records as filed in PubChem.
M4 antag: antagonists of human muscarinic M4 receptor (CHRM4) | P08173 | CHO-hM4 cells, ACh EC80, Fluo-8 calcium fluorescence | inhibition, % at 3 µM | 360,000 tested, 0.73% active;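 active means inhibition above its plate's cutoff, the mean inhibition of sample wells plus 3 SD, cut at about 27% in these data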
M5 ag: CHRM5 agonism in calcium assay; P08912; CHO-K1 hM5 cells, Fluo-8 calcium fluorescence; 0% DMSO wells, 100% maximal acetylcholine response; activation, % at 3 µM; 360,000 tested, 0.19% active; AID 624037;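 active means activation above the run's mean over test compounds plus 3 SD, cut at about 23% in these data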;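 further: signal is peak over basal fluorescence ratio across the kinetic read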
Target sequence (P08912 whole entry, looked up): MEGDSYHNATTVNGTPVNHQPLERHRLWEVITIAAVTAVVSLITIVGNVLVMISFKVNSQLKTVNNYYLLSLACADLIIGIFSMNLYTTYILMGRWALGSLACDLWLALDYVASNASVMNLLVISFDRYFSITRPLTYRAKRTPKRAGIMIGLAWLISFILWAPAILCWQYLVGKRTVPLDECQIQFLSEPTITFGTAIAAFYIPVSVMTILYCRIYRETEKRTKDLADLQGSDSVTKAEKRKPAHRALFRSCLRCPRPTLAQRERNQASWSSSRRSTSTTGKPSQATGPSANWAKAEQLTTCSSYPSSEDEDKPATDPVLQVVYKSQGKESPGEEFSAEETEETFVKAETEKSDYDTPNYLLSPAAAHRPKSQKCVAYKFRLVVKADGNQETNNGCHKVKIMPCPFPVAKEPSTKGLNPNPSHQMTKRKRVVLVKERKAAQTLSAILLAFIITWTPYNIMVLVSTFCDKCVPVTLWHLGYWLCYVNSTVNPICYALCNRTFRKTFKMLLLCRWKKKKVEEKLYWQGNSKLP
CHRM4 agonist: CHRM4 agonism in calcium assay | P08173 | CHO-K1 hM4/Gqi5, Fluo-8 calcium fluorescence; vehicle 0%, full acetylcholine response 100% | activation, % at 3 µM | 360,000 tested, 0.14% active;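 active means activation above the run mean over all test wells plus 3 SD, cut at about 32% in these data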;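 further: peak over basal fluorescence ratio per well then scaled between controls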
M5 antag: antagonists of human muscarinic M5 receptor (CHRM5); CHO-hM5 cells, Fluo-8 calcium fluorescence, ACh EC80; inhibition, % at 3 µM; 360,000 tested, 0.59% active; AID 624040;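 active means inhibition above a per-plate cutoff, the mean of that plate's test compounds plus 3 SD, cut at about 27% in these data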
M5 PAM: CHRM5 positive allosteric modulation | P08912 | CHO-K1 hM5, Fluo-8 calcium, ACh EC20 PAM; 0% = ACh EC20, 100% = ACh EC100 | activation, % at 3 µM | 360,000 tested, 0.3% active | AID 624038;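 active means activation above the run cutoff, the mean activation of all test compounds plus 3 SD, cut at about 18% in these data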
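System: CHO-K1 cell line with stable human muscarinic M5 receptor expression | Also added: EC20 acetylcholine as agonist stimulus | Compound: One concentration, 3 µM final (nominal) | Timing: Fluo-8 loading 80 min at 37 °C plus 30 min room temperature | Measured by: Fluo-8 calcium dye fluorescence, kinetic read | Read-out basis: % activation, ACh-normalized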
CHRM4 PAM: CHRM4 positive allosteric modulation; AID 624126; 360,000 tested, 0.4% active; P08173; activation, % at 3 µM; CHO-K1 hM4/Gqi5, Fluo-8 calcium fluorescence, ACh EC20; 0% = ACh EC20, 100% = maximal ACh;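 active means activation above its plate's cutoff, the mean activation of sample wells plus 3 SD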
Each line names hits and unclear results; the compound was inactive in the other large screens. Sampled rows, rich in hits. Any-hit rate of the full collection: about 1.9%.

O=C(CN1C(=O)c2ccccc2S1(=O)=O)NCc1ccccc1	none
CC1Cc2ccccc2N1C(=O)CN1CCCCC1 (stereo not drawn)	none
COc1ccc(CCNc2ncnc3sc(C)cc23)cc1OC	M4 antag 26.9, M5 antag 37.1
CC(=O)C(=Cc1ccc(Cl)cc1)C(=O)c1ccccc1	M5 PAM 22
O=C(N/N=C\c1ccc(Sc2ccccn2)o1)c1cccc(Br)c1	none
COc1ccc(/C=N/Nc2nonc2N)cc1	none
CCOc1ccccc1NC(=O)CSc1cn[nH]n1	none
CC(C)C(=O)N=c1sc2cccc(F)c2n1C	none
Cc1sc2ncnc(N/N=C/c3ccc(O)cc3)c2c1C	none
Nc1nonc1-n1nnc(C(=O)N/N=C/c2ccccc2Cl)c1CN1CCOCC1	CHRM4 PAM 16
COCCSc1nnc(NC(=O)C2CC(=O)N(c3ccc(Cl)cc3)C2)s1 (stereo not drawn)	none
Cc1ccc(N/C=C(\C#N)c2ccc(OCCCF)cc2)cc1	none
O=C(Oc1ccc2cccc(OC(=O)N3CCOCC3)c2c1)N1CCOCC1	M5 PAM 19.4
CCCCCC(=O)N/N=C/c1cc(Br)c(O)c(OC)c1	none
CCC(C)(C)NC(=O)C(c1ccco1)N(C(=O)CNC(=O)c1cccs1)c1cccnc1 (stereo not drawn)	M5 antag 29, M5 PAM 29
Cn1nc(C(F)(F)F)c(/C=N/OC(=O)c2ccccc2Cl)c1SCc1ccccc1Cl	M4 antag 66.6
CCN(C(=O)COC(=O)c1c(C)c(-c2ccccc2)nc2ccccc12)C1CCS(=O)(=O)C1 (stereo not drawn)	M5 ag 25
CCC1=NN(C(=O)c2ccc(C)cc2)C(O)(c2ccc(Br)cc2)C1 (stereo not drawn)	none
Cc1cc(Cl)c(S(=O)(=O)N2CCSCC2)cc1OCC(N)=O	CHRM4 PAM 19
COc1ccc(S(=O)(=O)N2CC3CCCN3c3ccc(C(F)(F)F)cc32)cc1 (stereo not drawn)	M4 antag 30
Cc1ccc2c(c1)sc[n+]2Cc1ccccc1	M5 PAM 21
COc1ccc2oc(C(=O)NC3(C)CCS(=O)(=O)C3)c(C)c2c1 (stereo not drawn)	none
NC(=O)C(c1ccccc1)C1CCCCC1 (stereo not drawn)	none
CCCCCc1c(-c2ccc(OC)cc2)ncn1CCc1ccccc1OC	M4 antag 34
O=C(NCCCCc1ccccc1)c1ccc(Br)o1	none
O=C1c2ccccc2C(=O)N1CCC1=CCCCC1	M5 PAM 19.4
COc1cc(C(=O)NNC(=S)NC(=O)c2ccc(Cl)cc2)cc(OC)c1OC	M5 ag 33.1, CHRM4 agonist 43.8
CCOc1ccc(/C=N/NC(=O)c2nnn(-c3nonc3N)c2-c2cccs2)cc1	M5 ag 33, CHRM4 agonist 33
Oc1ccc(N=C/C=C/c2cccc(Br)c2)cc1-c1nc2ccccc2s1	CHRM4 PAM 32
CCN(Cc1cc2ccccc2[nH]c1=O)C(=O)C1CCCCC1	none
CCOC(=O)C1CCN(C(=O)/C(=C/c2ccccc2)NC(=O)c2ccccc2)CC1	none
COC(=O)c1c(O)cc(C(C)(C)C)n(-c2ccc(F)cc2)c1=O	CHRM4 PAM 37
COc1cccc(NC(=O)CN(C)C(=O)Cn2cnc3ccccc3c2=O)c1	M5 antag 99.6
COc1cc2c(c(OC)c1OC)CC(=O)N(C)CC2	M4 antag 33
CCOc1ccc(S(=O)(=O)NC2CCCC2)cc1	none
Cc1ccc2c(C)c(C(=O)NCc3ccc(S(N)(=O)=O)cc3)oc2c1C	M5 PAM 27
O=[N+]([O-])c1ccc(CN2CCSCC2)cc1	M5 PAM 22
COc1ccc(CCCNC(=O)C2CCC(=O)N(CCCN3CCCC3=O)C2)cc1 (stereo not drawn)	none
CCN(CC)CCSC(=O)C(c1ccccc1)c1ccccc1	M4 antag 96.0, M5 antag 98.8
O=C1N[C@H](Cc2ccccc2)COC(=O)[C@H](Cc2ccc(F)cc2)C/C=C\C[C@@H]1CC(=O)N(CCO)Cc1ccccc1	none
O=C(/C=C/c1cccc(Cl)c1)c1ccc([N+](=O)[O-])o1	M4 antag 28.6
O=C(N=C1SC2CS(=O)(=O)CC2N1c1ccc(Br)cc1F)C1CC1 (stereo not drawn)	none
CC1(C)Cc2c(ccc3ccccc23)C2=C(C(=O)N3CCCC3)C(=O)C(=O)N21	CHRM4 PAM 17.8
COc1ccc(CCNC(=O)CSc2nnnn2-c2ccccc2)cc1	M5 antag 33, M5 PAM 43
COC(=O)Cn1c(=O)cnc2ccccc21	none
O=C(Nc1ccc(F)cc1)c1cc2cc(Cl)ccc2[nH]1	M5 antag 31.2
O=C1N[C@@H](c2ccccc2)COC(=O)[C@H](Cc2ccc(F)cc2)C/C=C\C[C@H]1CC(=O)N(CCO)Cc1ccccc1	M5 PAM 18
CC12CCC(=O)C=C1CCC1C2C(O)CC2(C)C(c3csc(N)n3)CCC12 (stereo not drawn)	none
O=C(CSc1nnnn1-c1cccc(F)c1)NC1CC1	M5 PAM 19.0
O=C(COC(=O)COc1ccccc1)Nc1ccc(Br)cc1F	CHRM4 PAM 14
CCOC(=O)C1CCCN(C(=O)C2CCCN(S(=O)(=O)c3ccc4c(c3)oc(=O)n4C)C2)C1 (stereo not drawn)	none
CNc1cc(-c2cc(OC)ccc2OC)ncn1	M4 antag 72.9
O=[N+]([O-])c1ccc(NN=Cc2cccc(O)c2)nc1	none
O=C(CN1CCN(c2cccc(Cl)c2)CC1)NC1CCCc2ccccc21 (stereo not drawn)	none
O=c1[nH]cnc2c1ncn2Cc1ccc([N+](=O)[O-])cc1	none
Cc1ccc(Nc2cc(C)nn2-c2nc(C)cc(=O)[nH]2)cc1	M4 antag 58.8, M5 antag 40.7
COc1cc(C(CCN2CCCC(C)C2)c2c(OC)cc(OC)c3c(-c4ccccc4)cc(=O)oc23)cc(OC)c1OC (stereo not drawn)	none
CC(=O)Nc1sc(C)c(C)c1C(=O)OCC(=O)N(CC(C)C)C1CCS(=O)(=O)C1 (stereo not drawn)	CHRM4 PAM 23
